Assay outcomes as filed in PubChem BioAssay.
Calpain2 inh = inhibitors of pig calpain II, primary screen, biochemical, fluorogenic peptide substrate, 1536-well; purified calpain II, 30 min; inhibition, % at 16 µM; 220,000 compounds, 0.37% hits;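 active = inhibition above about 50%, limit read from the data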
Mcl1 Noxa PPI = Mcl-1/Noxa binding inhibitors, primary screen, biochemical, TR-FRET, 1536-well; Induced myeloid leukemia cell differentiation protein Mcl-1 (Homo sapiens), Q07820; TR-FRET Mcl-1/Noxa peptide binding, 2 h; inhibition, % at 21.7 µM; 220,000 compounds, 1.5% hits;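 active = compounds that cut the protein-peptide binding signal by more than 50% relative to plate controls in a single-dose test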;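 also: His-tagged Mcl-1 with rhodamine Noxa BH3 peptide and terbium anti-His antibody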
Target sequence (Q07820 whole entry, looked up): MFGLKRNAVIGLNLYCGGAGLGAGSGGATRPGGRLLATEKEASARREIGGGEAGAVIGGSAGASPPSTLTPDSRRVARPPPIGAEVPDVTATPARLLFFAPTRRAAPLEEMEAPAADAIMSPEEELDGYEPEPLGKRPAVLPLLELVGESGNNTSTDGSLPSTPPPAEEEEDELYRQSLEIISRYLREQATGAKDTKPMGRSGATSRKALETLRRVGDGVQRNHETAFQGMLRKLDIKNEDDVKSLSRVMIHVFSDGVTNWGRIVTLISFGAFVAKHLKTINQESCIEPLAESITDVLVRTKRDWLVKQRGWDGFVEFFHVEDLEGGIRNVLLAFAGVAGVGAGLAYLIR
Biofilm kill mix = clotrimazole potentiators killing C. albicans biofilm, primary screen, 4-compound mixtures. C. albicans biofilm persisters + clotrimazole, fluorescence viability; primary screen in compound mixtures of four per well. inhibition, % at 7.6 µM. 120,000 compounds, 0.02% hits;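 active = inhibition above 30.3% in the primary screen of four-compound pools, then above 30% when the compound was retested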;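 also: compounds exposed to preformed 24 h biofilms for 48 h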
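Incubation: 24 h biofilm formation, then 48 h compound exposure, 37 °C | Material: C. albicans biofilms | Buffer or medium: RPMI/MOPS medium, pH 7.0 | Measured by: 2-h Alamar Blue fluorescence, 535/590 nm excitation/emission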
Bim-Mcl-1 = inhibitors of Bim peptide binding to Mcl-1, primary screen, biochemical, bead-based flow cytometry, multiplex; inhibition, % at 10 µM; Bim peptide-Mcl-1 binding; 190,000 compounds, 0.1% hits; Induced myeloid leukemia cell differentiation protein Mcl-1 (Homo sapiens), Q07820; in the data active = inhibition above about 40%
Mcl1-Bid inh = Mcl-1/Bid binding inhibitors, primary screen, biochemical, TR-FRET, 1536-well. TR-FRET Mcl-1/Bid-Dy647 peptide binding. inhibition, % at 21.7 µM. 220,000 compounds, 0.97% hits;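 active = compounds that cut the binding signal by more than half at the single screening dose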;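 also: His-tagged Mcl-1 with europium anti-His antibody binding Bid BH3 peptide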
Arbovirus inh = antivirals against arbovirus infection, primary screen, cell-based, full library, 10K replicate subset | inhibition, % at 10 µM | 200,000 compounds, 0.37% hits | arbovirus infection cell-based antiviral screen; in the data active = inhibition above about 30%
A number is an active result; . = inactive; / = not tested or not shown. Hits are enriched below; roughly 2.8% of the tested compounds scored in any of these assays.

SMILES	Calpain2 inh	Mcl1 Noxa PPI	Biofilm kill mix	Bim-Mcl-1	Mcl1-Bid inh	Arbovirus inh
CCOC(=O)c1c(NC(=O)CSc2nnnn2C)sc(C)c1-c1ccc(C)cc1	56	.	/	.	.	.
COc1ccc(-c2nc(-c3ccc(Br)o3)no2)cc1OC	.	.	/	.	56	.
CCN1C(=O)/C(=C\C=C2/C=CC=CN2CC)SC1=S	.	.	.	.	.	.
CCCn1c(SCc2ccon2)nc2ccccc2c1=O	.	.	/	.	.	.
CC(C)CC(=O)NC(=S)N(Cc1ccccc1)Cc1ccccc1	.	56	.	.	.	.
CCN1CCN(c2cc(C)c3cc(NC(=O)c4ccc(Br)o4)ccc3n2)CC1	.	.	/	.	.	.
Cc1ccc(C(=O)N2CC(=O)Nc3ccc(F)cc3C2c2ccc(F)cc2)cc1[N+](=O)[O-] (stereo not drawn)	.	.	.	.	53	.
CC(=O)Nc1ccc(NC(=O)CCCN2C(=O)c3ccccc3C2=O)cc1	.	.	.	.	.	.
C/C(=N/NC(=O)c1cc2ccccc2cc1O)C1C(=O)c2ccccc2C1=O	.	92	/	.	.	.
CCNc1nc(NCC)nc(C(=O)Nc2ccccc2)n1	.	65	/	.	.	.
Cc1ccc(-c2nc3ccc([N+](=O)[O-])cc3[nH]2)cc1	.	.	.	.	.	.
Cc1ccc(C(C)C)c(OCc2ccc(C(=O)N/N=C/c3ccc(O)cc3O)cc2)c1	.	86	.	.	52	.
CCN(CC)c1cc(C)c2cc(NC(=O)c3ccc(Br)o3)ccc2n1	.	60	/	.	.	.
Cc1cc(C(=O)O)ccc1-n1c(C)cc(/C=C(/C#N)C(=O)Nc2ccccc2)c1C	59	.	.	.	.	.
CC(=O)NC(Cc1c[nH]c2ccccc12)C(=O)N/N=C/c1ccccc1 (stereo not drawn)	.	.	.	.	.	.
Cc1[nH]n(C(N)=S)c(=O)c1N=Nc1ccc2ccccc2c1	.	.	.	.	.	.
Cc1nn(CC(O)Cn2c3c(c4ccccc42)CCN(C)C3=O)c(C)c1Br (stereo not drawn)	.	.	/	.	.	36
COc1cc(N2CCCC2)c(OC)cc1/C=C(/C#N)c1ccc(Br)cc1	.	.	/	/	.	.
O=C(Cc1coc2cc3c(cc12)CCC3)OCc1cc(=O)n2c(n1)sc1ccccc12	.	51	/	.	.	.
CN(C)CC(C)(C)CN=Cc1c(O)[nH]c2ccccc12	.	.	.	/	.	/
CC(=O)Nc1cc2cc(NS(=O)(=O)c3ccc(C)cc3)ccc2oc1=O	.	.	.	/	.	/
CCc1ccc(C(=O)NNC(=S)Nc2ccc(S(N)(=O)=O)cc2)s1	.	.	.	.	.	.
Cc1ccc(S(=O)(=O)ON2C(=O)c3ccccc3C2=O)c(C)c1	.	71	.	.	.	.
O=C(c1cccc(N2C(=O)C3CC=CCC3C2=O)c1)N1CCCc2ccccc21 (stereo not drawn)	.	.	.	.	.	.
Cc1cc(C)c(S(=O)(=O)ON2C(=O)c3ccccc3C2=O)cc1C	.	72	/	.	.	.
SMILES	Calpain2 inh	Mcl1 Noxa PPI	Biofilm kill mix	Bim-Mcl-1	Mcl1-Bid inh	Arbovirus inh
COC(OC)c1ccc(C#N)c(SCc2ccc(C)cc2)n1	.	.	.	/	.	/
COc1ccc(C(=O)Nc2ccc(S(=O)(=O)NC(C)(C)C)cc2)cc1[N+](=O)[O-]	54	.	.	.	.	.
CC(=O)Nc1ccc(NC(=O)Cc2ccc(S(=O)(=O)N3CCCCC3)s2)cc1	77	.	.	.	.	.
COc1cccc(C2=CC(c3ccc(OC)c(OC)c3)NC(=S)N2)c1 (stereo not drawn)	58.6	.	.	/	.	/
COc1cccc(C(=O)Nc2sc(C(C)C)cc2C(N)=O)c1OC	.	.	.	/	.	/
COC(=O)c1cccc(OCC(O)Cn2ccnc2)c1 (stereo not drawn)	.	.	/	.	91	.
C#CCOC(=O)Nc1ccc(OCC(F)(F)F)nc1	.	.	.	/	.	/
CC(=O)N1N=C(N)SC1(C)C	.	.	.	.	.	.
Cn1c(=O)c2c(nc(OCc3ccccc3)n2C)n(C)c1=O	.	.	/	.	.	.
O=C(N/N=C/c1ccccn1)c1ccco1	.	.	/	.	.	.
COc1ccc(/C=C2\SC(=O)NC2=S)cc1OC	.	64.3	.	.	.	.
CC(=O)Nc1cc([N+](=O)[O-])ccc1N1CCOCC1	.	.	.	.	.	.
O=C(O)c1ccc(CS(=O)(=O)Cc2ccccc2F)o1	.	.	.	.	92	.
Cc1cc(NC(=O)CN2C(=O)NC3(CCC(C)CC3)C2=O)no1 (stereo not drawn)	.	.	.	.	.	.
CC(=O)N1NC(=Nc2ccccc2)SC1(C)C	.	.	.	.	.	.
O=C(CCc1nnc(-c2ccc3c(c2)OCO3)o1)N1CCC(c2ccc(F)cc2)C1 (stereo not drawn)	.	.	.	.	.	.
Cc1ccccc1NC(=O)c1ccc(N/N=C/c2ccccc2O)c([N+](=O)[O-])c1	55	.	/	.	.	.
CCCCN1C(=O)N(C)C2NC(=S)NC21 (stereo not drawn)	.	.	.	/	.	/
COc1ccc(NC(=S)N2CCN(C(=O)c3ccccc3)CC2)cc1	.	.	.	.	.	.
COc1ccc2nc(N3C(=O)CC(Cc4cc(C)cc(C)c4)C3=O)sc2c1 (stereo not drawn)	.	.	/	.	.	39.4
Nc1c(C(=O)NC2CC2)sc2nc3c(c(-c4ccco4)c12)CC/C3=C/c1ccco1	.	97	.	.	84	.
O=C(CCCCCCCCN1C(=O)c2ccccc2C1=O)N1CCOCC1	.	.	.	/	.	/
Cc1[nH]nc2c1-c1nc3ccccc3nc1C(C)(C)C2	.	.	/	.	.	33
Cc1ccsc1/C=C/C1=Cc2c(sc(NC(=O)CSc3n[nH]c(N)n3)c2C#N)C(C)(C)C1	.	89	/	.	.	.
Cc1ccc(S(=O)(=O)N2CCN(Cc3cc(C(C)C)ccc3O)CC2)cc1	.	.	/	.	.	30.4
Cc1ccc(Cl)cc1NC(=O)N[C@@H](CC(C)C)C(=O)O	.	.	.	/	.	/
COc1ccc2[nH]c3c(C)c4ccncc4c(C)c3c2c1	.	85.6	.	/	.	/
Cc1ccc([N+](=O)[O-])cc1S(=O)(=O)Nc1ccc(N2CCOCC2)cc1	.	.	.	.	.	.
CC(=O)c1ccc(N2CCN(c3ccc(C(N)=O)cc3[N+](=O)[O-])CC2)cc1	.	.	.	.	.	.
O=C(C1=C(O)C(=O)N(c2ncccn2)C1c1ccc(Cl)c(Cl)c1)c1ccco1 (stereo not drawn)	.	.	/	.	.	.
